Test results: ChEMBL document CHEMBL4251542, “Discovery of cyclopropyl chromane-derived pyridopyrazine-1,6-dione γ-secretase modulators with robust central efficacy” (Medchemcomm, 2017)

What was measured:
Gamma-secretase = test: Modulation of gamma-secretase (unknown origin) expressed in CHO cells co-expressing human wild type APP assessed as reduction in amyloid beta 42 levels after 24 hrs by ELISA; format: cell-based
[1] = Apparent intrinsic clearance in human liver microsomes; format: ADME, microsome; details: read-out: CLH
[2] = Cardiotoxicity in Wistar rat langendorff isolated heart model assessed as decrease in contractility perfused for 5 mins measured for 1 min; format: toxicity, tissue-based
[3] = Cardiotoxicity in Wistar rat langendorff isolated heart model assessed as decrease in left ventricle pressure perfused for 5 mins measured for 1 min; format: toxicity, tissue-based
[4] = Cardiotoxicity in Wistar rat langendorff isolated heart model assessed as decrease in perfusion pressure perfused for 5 mins measured for 1 min; format: toxicity, tissue-based
Rattus norvegicus [5] = test: Toxicity in Sprague-Dawley rat assessed as lethality at 100 mg/kg administered via oral gavage; format: organism-based; details: in vivo
How it was run: (§1)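 Single escalating oral gavage doses given to Sprague-Dawley rats, 3 per sex per dose. Suspension in 0.5% methylcellulose with 0.1% Polysorbate 80, dosed at 10 mL/kg. Clinical signs watched continuously for the first several hours and/or intermittently through the dosing day. Plasma drug levels sampled at 1, 4, 8 and 24 h post-dose. Lethality scored per group of 6.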

[6] = Total Cmax in Sprague-Dawley rat at 100 mg/kg administered via oral gavage measured at 1 to 24 hrs post dose; format: ADME, organism-based; set-up: dose 100 mg/kg, route oral; details: in vivo
How it was run: (§2)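 Single escalating oral gavage doses given to Sprague-Dawley rats, 3/sex/dose. Suspension in 0.5% methylcellulose with 0.1% Polysorbate 80, dosed at 10 mL/kg. […] Clinical signs also monitored.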

Rattus norvegicus [7] = test: Unbound Cmax in Sprague-Dawley rat at 100 mg/kg administered via oral gavage measured at 1 to 24 hrs post dose; format: ADME, organism-based; details: in vivo; how it was run: as §2
[8] = Ratio of IC50 for decrease in contractility of Wistar rat langendorff isolated heart model to fCmax in Sprague-Dawley rat at 100 mg/kg administered via oral gavage; format: organism-based; details: in vivo
MDR1 (P-gp), human = test: in vitro; details: dog, MDCK-MDR1;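 further: transwell permeability assay, efflux ratio of apparent permeability, compound tested at 2 µM over 5 h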
Rattus norvegicus [9] = test: Toxicity in Sprague-Dawley rat assessed as lethality at 300 mg/kg administered via oral gavage; format: organism-based; details: in vivo
[10] = Total Cmax in Sprague-Dawley rat at 300 mg/kg administered via oral gavage measured at 1 to 24 hrs post dose; format: ADME, organism-based; set-up: dose 300 mg/kg, route oral; details: in vivo
Rattus norvegicus [11] = test: Unbound Cmax in Sprague-Dawley rat at 300 mg/kg administered via oral gavage measured at 1 to 24 hrs post dose; format: ADME, organism-based; details: in vivo
[12] = Clearance in rat at 1 mg/kg, iv; format: ADME, organism-based; details: in vivo
[13] = Half life in rat at 1 mg/kg, iv; format: ADME, organism-based; details: in vivo
[14] = Oral bioavailability in rat at 5 mg/kg; format: ADME, organism-based; details: in vivo
[15] = Ratio of drug level in brain to plasma in rat at 5 mg/kg, sc measured at 1 to 7 hrs; format: ADME, organism-based; details: brain and plasma, read-out: BPR
[16] = Fraction unbound in rat plasma; format: ADME, cell-free
[17] = Fraction unbound in rat brain; format: ADME, tissue-based
Rattus norvegicus [18] = test: Reduction of amyloid beta 42 levels in Sprague-Dawley rat at 10 mg/kg, po measured at 4 hrs by DELFIA analysis relative to control; format: functional; set-up: scale not given: the % may be the effect or the level left
How it was run: (§3)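 Male Sprague-Dawley rats (254-326 g) dosed orally with vehicle or 10 or 40 mg/kg. Brains taken at 1, 4, 8, 11, 16 and 20 h post-dose, 4 rats per group. Homogenized in 0.4% DEA/50 mM NaCl, held overnight at 4 °C, spun at 135,000xg for 1 h. Supernatant cleaned by solid-phase extraction and concentrated; Aβ42 read by DELFIA as % change vs vehicle.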

Rattus norvegicus [19] = test: Reduction of amyloid beta 42 levels in Sprague-Dawley rat at 40 mg/kg, po measured at 4 hrs by DELFIA analysis relative to control; format: functional; set-up: scale not given: the % may be the effect or the level left; how it was run: as §3
[20] = Unbound brain concentration in Sprague-Dawley rat at 10 mg/kg, po; format: ADME, organism-based; details: in vivo
[21] = Unbound brain concentration in Sprague-Dawley rat at 40 mg/kg, po; format: ADME, organism-based; details: in vivo
Rattus norvegicus [22] = test: Reduction of amyloid beta 42 levels in Sprague-Dawley rat at unbound brain concentration administered 10 mg/kg, po by DELFIA analysis relative to control; format: functional
[23] = Total Cmax in Sprague-Dawley rat at 30 mg/kg administered via oral gavage measured at 1 to 24 hrs post dose; format: ADME, organism-based; set-up: dose 30 mg/kg, route oral; details: in vivo; how it was run: as §2
Rattus norvegicus [24] = test: Unbound Cmax in Sprague-Dawley rat at 30 mg/kg administered via oral gavage measured at 1 to 24 hrs post dose; format: ADME, organism-based; details: in vivo; how it was run: as §2
Rattus norvegicus [25] = test: Toxicity in Sprague-Dawley rat assessed as lethality at 30 mg/kg administered via oral gavage; format: organism-based; details: in vivo; how it was run: as §1
[26] = Ratio of IC50 for decrease in contractility of Wistar rat langendorff isolated heart model to fCmax in Sprague-Dawley rat at 30 mg/kg administered via oral gavage; format: organism-based; details: in vivo

| IC50 (Gamma-secretase) | microsomal CLint [1] | efflux ratio at 5 h, 2 µM (MDR1 (P-gp), human) | Compound | further results |
| --- | --- | --- | --- | --- |
| 52 nM | 14.6 µL/min/mg | 1.7 | Cc1cn(-c2ccc3n(c2=O)CCN(C[C@@]24C[C@@H]2COc2cc(C(F)(F)F)ccc24)C3=O)cn1 |  |
| 181 nM | 33.7 µL/min/mg | 2.2 | COc1ccc2c(c1)[C@]1(CN3CCn4c(ccc(-n5cnc(C)c5)c4=O)C3=O)C[C@@H]1CO2 |  |
| 5.6 nM | 37.9 µL/min/mg | 2.4 | Cc1cn(-c2ccc3n(c2=O)CCN(C[C@@]24C[C@@H]2COc2ccc(C(F)(F)F)cc24)C3=O)cn1 |  |
| 53 nM |  | 1.9 | Cc1cn(-c2ccc3n(c2=O)CCN(CC2=CC(C)(C)Oc4ccc(Cl)cc42)C3=O)cn1 |  |
| 801 nM | 242 µL/min/mg | 1.8 | Cc1cn(-c2ccc3n(c2=O)CCN([C@H](C)C2=CC(C)(C)Oc4ccc(C(F)(F)F)cc42)C3=O)cn1 |  |
| 30 nM | 108 µL/min/mg | 1.7 | Cc1cn(-c2ccc3n(c2=O)CCN(CC2=CCOc4ccc(C(F)(F)F)cc42)C3=O)cn1 |  |
| 63 nM | 43.9 µL/min/mg | 1.8 | Cc1cn(-c2ccc3n(c2=O)CCN(C[C@@]24C[C@@H]2COc2ccc(Cl)cc24)C3=O)cn1 |  |
| 129 nM | 70.5 µL/min/mg | 1.9 | Cc1cn(-c2ccc3n(c2=O)CCN(C[C@]24C[C@H]2COc2ccc(C(F)(F)F)cc24)C3=O)cn1 |  |
| 322 nM | 37.6 µL/min/mg | 1.9 | Cc1cn(-c2ccc3n(c2=O)CCN(CC2CCOc4ccc(C(F)(F)F)cc42)C3=O)cn1 (stereo unspecified) |  |
| 13 nM | 47.8 µL/min/mg | 2 | Cc1cn(-c2ccc3n(c2=O)CCN(CC2=CC(C)(C)Oc4ccc(C(F)(F)F)cc42)C3=O)cn1 |  |

| Compound | IC50 (Gamma-secretase) | microsomal CLint [1] | efflux ratio at 5 h, 2 µM (MDR1 (P-gp), human) | further results |
| --- | --- | --- | --- | --- |
| Cc1cn(-c2ccc3n(c2=O)CCN([C@@H](C)C2=CC(C)(C)Oc4ccc(OC(F)(F)F)cc42)C3=O)cn1 | 6 nM | 25.7 µL/min/mg | 1.9 | IC50 at 5 min [2]: 2480 nM; IC50 at 5 min [3]: 1620 nM; EC50 at 5 min [4]: 1370 nM; Activity (Rattus norvegicus [5]): Toxic; Cmax [6]: 17.7 µM; fCmax (Rattus norvegicus [7]): 620 nM; Ratio [8]: 4 |
| Cc1cn(-c2ccc3n(c2=O)CCN(C[C@@]24C[C@@H]2C(C)(C)Oc2ccc(C(F)(F)F)cc24)C3=O)cn1 |  | 34.5 µL/min/mg |  | IC50 at 5 min [2]: > 30000 nM; IC50 at 5 min [3]: > 30000 nM; EC50 at 5 min [4]: > 30000 nM; Activity (Rattus norvegicus [9]): Non-Toxic; Cmax [10]: 90.4 µM; fCmax (Rattus norvegicus [11]): 1620 nM; clearance [12]: 26.4 mL/min/kg; half-life [13]: 1.6 h; bioavailability [14]: 67%; Kp [15]: 0.76; fraction unbound [16]: 0.018; fraction unbound [17]: 0.0054; Activity (Rattus norvegicus [18]): 40%; Activity (Rattus norvegicus [19]): 62%; Drug uptake(free) [20]: 11 nM; Drug uptake(free) [21]: 67 nM; %max (Rattus norvegicus [22]): 40% |
| Cc1cn(-c2ccc3n(c2=O)CCN([C@@H](C)C2=CC(C)(C)Oc4ccc(C(F)(F)F)cc42)C3=O)cn1 | 4.9 nM | 14.3 µL/min/mg | 1.9 | IC50 at 5 min [2]: 1360 nM; IC50 at 5 min [3]: 1030 nM; EC50 at 5 min [4]: 576 nM; Cmax [23]: 5.84 µM; fCmax (Rattus norvegicus [24]): 205 nM; Activity (Rattus norvegicus [25]): Toxic; Ratio [26]: 6.6 |
| Cc1cn(-c2ccc3n(c2=O)CCN(C[C@@]24C[C@@H]2C(C)(C)Oc2ccc(OC(F)(F)F)cc24)C3=O)cn1 | 5.1 nM | 42.4 µL/min/mg | 2.1 | IC50 at 5 min [2]: > 30000 nM; IC50 at 5 min [3]: > 30000 nM; EC50 at 5 min [4]: > 30000 nM; Activity (Rattus norvegicus [9]): Non-Toxic; Cmax [10]: 60.9 µM; fCmax (Rattus norvegicus [11]): 670 nM |
